Experimental data as given in ChEMBL document CHEMBL2203269, “Target-Activated Prodrugs (TAPs) for the Autoregulated Inhibition of MMP12” (ACS Med Chem Lett, 2012).

Substrate: CC(C)C[C@H](NC(=O)CN(C(=O)[C@H](CC(C)C)NC(=O)[C@@H]1CCCN1C(=O)OCc1ccccc1)S(=O)(=O)c1ccc(-c2ccccc2)cc1)C(=O)N[C@@H](CCC(=O)O)C(=O)N[C@@H](CCC(=O)O)C(=O)N[C@@H](C)C(N)=O
Experiment: Ratio of Kcat to Km for human MMP-12
Outline: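 Recombinant human MMP12 was incubated with the peptidic prodrug substrate. Cleavage at the N terminus of the P1 leucine was monitored by HPLC, and kcat/Km was determined from the HPLC data.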

B1: Macrophage metalloelastase (Homo sapiens), P39900 (protein)
chain: MKFLLILLLQATASGALPLNSSTSLEKNNVLFGERYLEKFYGLEINKLPVTKMKYSGNLMKEKIQEMQHFLGLKVTGQLDTSTLEMMHAPRCGVPDVHHFREMPGGPVWRKHYITYRINNYTPDMNREDVDYAIRKAFQVWSNVTPLKFSKINTGMADILVVFARGAHGDFHAFDGKGGILAHAFGPGSGIGGDAHFDEDEFWTTHSGGTNLFLTAVHEIGHSLGLGHSSDPKAVMFPTYKYVDINTFRLSADDIRGIQSLYGDPKENQRLPNPDNSEPALCDPNLSFDAVTTVGNKIFFFKDRFFWLKVSERPKTSVNLISSLWPTLPSGIEAAYEIEARNQVFLFKDDKYWLISNLRPEPNYPKSIHSFGFPNFVKKIDAAVFNPRFYRTYFFVDNQYWRYDERRQMMDPGYPKLITKNFQGIGPKIDAVFYSKNKYYYFFQGSNQFEYDFLLQRITKTLKSNSWFGC
kcat/Km: 3.7 ×10³ /M.s
